Data taken from ChEMBL document CHEMBL1154067, “Antiviral and cytotoxic activities of aminoarylazo compounds and aryltriazene derivatives” (Bioorg Med Chem, 2009).
Active and inactive are the calls of the source.

Columns and labels:
[1] = test system: Bovine viral diarrhea virus 1; assay: Antiviral activity against Bovine viral diarrhea virus infected in MDBK cells assessed as inhibition of virus-induced cytopathicity after 3 to 4 days by MTT assay; format: functional, organism-based; conditions: Bovine viral diarrhea virus isolates and strains
Coxsackievirus B2 = assay: Antiviral activity against Coxsackie virus type B2 virus infected in african green monkey Vero-76 cells after 3 days by plaque reduction assay; format: functional, organism-based; conditions: Enterovirus B, Vero 76, 72 h
Summary of the method: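 Vero 76 cells seeded at 2 × 10^5 cells/well, grown overnight to confluence at 37 °C in 5% CO2, then infected at 50–100 PFU/well. Unadsorbed virus removed. Overlay of DMEM with 1% inactivated FCS and 0.75% methylcellulose, with or without serial compound dilutions. After 3 days at 37 °C, fixed and stained with crystal violet in PBS/50% ethanol; plaques counted. EC50 is the concentration reducing plaque number by 50%.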

[2] = Cytotoxicity against hamster BHK21 cells assessed as reduction in cell viability after 48 to 96 hrs by MTT assay; format: cell-based, Mesocricetus auratus, BHK-21
Summary of the method: (§1)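 Mock-infected cells in maintenance medium, MDBK at 6 × 10^5 and BHK at 1 × 10^6 cells/mL initial density, with or without serial compound dilutions. Run in parallel with antiviral assays. Viability by MTT after 48–96 h at 37 °C, 5% CO2. CC50 = concentration reducing viability 50%.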

[3] = Cytotoxicity against MDBK cells after 48 to 96 hrs by MTT assay; format: cell-based, Bos taurus; conditions: cattle; summary of the method: as §1
[4] = (§2) Cytotoxicity against african green monkey Vero 76 cells by crystal violet staining; format: cell-based; conditions: chlorocebus sabaeus, Vero 76 cells
Summary of the method: (§3)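 Mock-infected Vero 76 seeded at 4 × 10^5 cells/mL, run in parallel with plaque assays, with or without serial compound dilutions. Cell number of monolayers determined by crystal violet staining. CC50 = concentration reducing viable cell number 50%.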

Poliovirus 1 = assay: Antiviral activity against Human poliovirus 1 strain Sabin after 2 days by plaque reduction assay; format: functional; conditions: for EC50: Enterovirus C, 48 h
Yellow fever virus = assay: Antiviral activity against Yellow fever virus infected in BHK-21 cells assessed as inhibition of virus-induced cytopathicity after 3 to 4 days by MTT assay; format: functional, organism-based
[5] = (§4) Cytotoxicity against human MT4 cells after 96 hrs by MTT assay; format: cell-based; conditions: MT4 cells
Summary of the method: (§5)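 Exponentially growing mock-infected MT-4 seeded at 1 × 10^5 cells/mL in RPMI-1640 with 10% FCS, penicillin and streptomycin. Incubated with or without serial compound dilutions at 37 °C, 5% CO2. Viability by MTT after 96 h. CC50 = concentration reducing viability 50%.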

[6] = test system: Mammalian orthoreovirus 1; assay: Antiviral activity against Reovirus-1 infected in BHK-21 cells assessed as inhibition of virus-induced cytopathicity after 3 to 4 days by MTT assay; format: functional, organism-based; conditions: Mammalian orthoreovirus 1, BHK-21
Summary of the method: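 BHK-21 cells seeded at 5 × 10^4 cells/well, grown overnight to confluent monolayers at 37 °C in 5% CO2, then infected at m.o.i. 0.01 in serum-free medium. One hour later, MEM Earle's with 1% final inactivated FCS added, with or without serial compound dilutions. Viability read by MTT after 3–4 days at 37 °C. EC50 is the concentration giving 50% protection from cytopathogenicity.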

[7] = test system: Respiratory syncytial virus; assay: Antiviral activity against Respiratory syncytial virus A2 infected in Vero-76 cells after 5 days by plaque reduction assay; format: functional, organism-based; conditions: human respiratory syncytial virus, A2, Vero 76, 120 h
Human alphaherpesvirus 1 = assay: Antiviral activity against HSV1 infected in Vero-76 cells after 3 days by plaque reduction assay; format: functional, organism-based; conditions: Human alphaherpesvirus 1, Vero 76, 72 h
[8] = test system: Human immunodeficiency virus 1; assay: Antiviral activity against HIV1 infected in human MT4 cells assessed as inhibition of virus-induced cytopathicity after 4 days by MTT assay; format: functional, organism-based
Vaccinia virus = assay: Antiviral activity against Vaccinia virus after 3 days by plaque reduction assay; format: functional, organism-based; conditions: Orthopoxvirus vaccinia
[9] = test system: Vesicular stomatitis virus; assay: Antiviral activity against Vesicular stomatitis virus after 2 days by plaque reduction assay; format: functional, organism-based
MT4 = assay: as §4; format: cell-based; conditions: mt4, 96 h; summary of the method: as §5
Vero = assay: as §2; format: cell-based; conditions: chlorocebus sabaeus, vero; summary of the method: as §3

SMILES: Nc1nc2c(ncn2COCCO)c(=O)[nH]1 [ACYCLOVIR]
- EC50 [1]: > 100 µM
- EC50 (Coxsackievirus B2): > 100 µM
- CC50 ([2]; BHK21 cells): > 100 µM
- CC50 ([3]; MDBK cells): > 100 µM
- CC50 [4]: > 100 µM
- EC50 (Poliovirus 1): > 100 µM
- EC50 (Yellow fever virus): > 100 µM
- CC50 at 96 h [5]: > 100 µM
- EC50 [6]: > 100 µM
- EC50 [7]: > 100 µM

SMILES: C[C@@]1(O)[C@H](O)[C@@H](CO)O[C@H]1n1cnc2c(=O)[nH]c(N)nc21 [2'-B-METHYL-GUANOSINE]
- CC50 ([2]; bhk-21): 90 µM
- CC50 ([3]; MDBK cells): > 100 µM
- CC50 [4]: > 100 µM
- EC50 (Poliovirus 1): > 100 µM
- EC50 (Human alphaherpesvirus 1): > 100 µM
- EC50 (Yellow fever virus): 1.8 µM
- CC50 at 96 h [5]: > 100 µM
- EC50 [6]: 2.4 µM
- EC50 [7]: > 100 µM

SMILES: CN(C)CCCN(/N=N/c1ccccc1)c1cccc(C(F)(F)F)c1
- EC50 [1]: > 38 µM
- EC50 (Coxsackievirus B2): ≥ 20 µM
- inhibition [8]: inactive
- CC50 ([2]; BHK21 cells): 49 µM
- CC50 ([3]; MDBK cells): 38 µM
- CC50 [4]: 20 µM
- EC50 (Poliovirus 1): > 20 µM
- Activity (Vaccinia virus): inactive
- EC50 (Human alphaherpesvirus 1): 14 µM
- EC50 (Yellow fever virus): ≥ 49 µM
- CC50 at 96 h [5]: 14 µM
- Activity [9]: inactive
- EC50 [6]: > 49 µM
- EC50 [7]: > 20 µM

SMILES: NC(=O)c1ncn([C@@H]2O[C@H](CO)[C@@H](O)[C@H]2O)n1 [RIBAVIRIN]
- EC50 [1]: 7 µM
- EC50 (Coxsackievirus B2): > 100 µM
- CC50 ([2]; BHK21 cells): > 100 µM
- CC50 ([3]; MDBK cells): > 100 µM
- CC50 [4]: > 100 µM
- EC50 (Poliovirus 1): > 100 µM
- EC50 (Human alphaherpesvirus 1): > 100 µM
- EC50 (Yellow fever virus): > 100 µM
- CC50 (MT4): 31 µM
- EC50 [6]: > 100 µM
- EC50 [7]: 7 µM

SMILES: Fc1ccc(/N=N/c2ccc(NC[C@@H]3CCCN4CCCC[C@H]34)c3c2CCCC3)c(F)c1
- EC50 [1]: > 11 µM
- EC50 (Coxsackievirus B2): > 15 µM
- inhibition [8]: inactive
- CC50 ([2]; bhk-21): 9 µM
- CC50 ([3]; mdbk): 11 µM
- CC50 (Vero): 15 µM
- Activity (Poliovirus 1): inactive
- Activity (Vaccinia virus): inactive
- EC50 (Human alphaherpesvirus 1): > 15 µM
- EC50 (Yellow fever virus): > 9 µM
- CC50 (MT4): 51 µM
- Activity [9]: inactive
- EC50 [6]: > 9 µM
- EC50 [7]: > 15 µM

SMILES: CN(C)CCCNc1ccc(/N=N/c2cccc([N+](=O)[O-])c2)cc1
- EC50 [1]: 16 µM
- EC50 (Coxsackievirus B2): 11 µM
- inhibition [8]: inactive
- CC50 ([2]; bhk-21): 20 µM
- CC50 ([3]; mdbk): 33 µM
- CC50 (Vero): 25 µM
- Activity (Poliovirus 1): inactive
- Activity (Vaccinia virus): inactive
- EC50 (Human alphaherpesvirus 1): 6 µM
- EC50 (Yellow fever virus): 7 µM
- CC50 (MT4): 14 µM
- Activity [9]: inactive
- EC50 [6]: > 20 µM
- EC50 [7]: > 25 µM
